Laboratory results as given in ChEMBL document CHEMBL5331127, “Discovery of ARD-2051 as a Potent and Orally Efficacious Proteolysis Targeting Chimera (PROTAC) Degrader of Androgen Receptor for the Treatment of Advanced Prostate Cancer” (J Med Chem, 2023).

What was measured:
[1] = target: T1, Androgen receptor (Homo sapiens) (UniProt P10275); assay: Induction of androgen receptor degradation in human VCaP cells at 0.01 uM after 24 hrs by Western blotting analysis relative to control; type: cell-based
T1 sequence (whole entry): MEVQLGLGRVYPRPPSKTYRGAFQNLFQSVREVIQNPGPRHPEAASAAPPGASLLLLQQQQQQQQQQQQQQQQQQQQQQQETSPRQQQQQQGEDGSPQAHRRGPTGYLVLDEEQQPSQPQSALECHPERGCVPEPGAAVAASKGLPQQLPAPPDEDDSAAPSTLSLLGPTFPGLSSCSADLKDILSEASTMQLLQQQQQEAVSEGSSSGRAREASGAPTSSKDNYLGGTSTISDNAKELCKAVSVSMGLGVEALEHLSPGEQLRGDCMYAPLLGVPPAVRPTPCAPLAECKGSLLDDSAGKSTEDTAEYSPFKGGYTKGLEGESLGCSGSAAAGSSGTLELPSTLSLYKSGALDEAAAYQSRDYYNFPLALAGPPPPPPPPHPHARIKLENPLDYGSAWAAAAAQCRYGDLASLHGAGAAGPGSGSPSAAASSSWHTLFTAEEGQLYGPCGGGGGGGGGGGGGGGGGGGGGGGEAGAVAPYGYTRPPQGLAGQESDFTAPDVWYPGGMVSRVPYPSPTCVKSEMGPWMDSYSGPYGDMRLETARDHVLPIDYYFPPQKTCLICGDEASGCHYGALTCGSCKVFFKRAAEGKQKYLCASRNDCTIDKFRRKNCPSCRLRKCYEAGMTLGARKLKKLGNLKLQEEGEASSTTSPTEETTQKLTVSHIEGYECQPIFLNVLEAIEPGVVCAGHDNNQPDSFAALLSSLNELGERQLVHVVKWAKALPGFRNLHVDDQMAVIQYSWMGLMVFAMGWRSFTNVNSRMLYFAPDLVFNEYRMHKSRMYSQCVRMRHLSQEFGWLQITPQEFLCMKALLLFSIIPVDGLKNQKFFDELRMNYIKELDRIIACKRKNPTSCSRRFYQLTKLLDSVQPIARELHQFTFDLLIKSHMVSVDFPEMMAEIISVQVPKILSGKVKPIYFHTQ
Method in brief: (§1)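 VCaP cells treated for 24 h at 10, 100 or 1000 nM. AR protein measured by Western blotting.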

[2] = target: T1, Androgen receptor (Homo sapiens); assay: Induction of androgen receptor degradation in human VCaP cells at 0.1 uM after 24 hrs by Western blotting analysis relative to control; type: cell-based; method in brief: as §1
[3] = target: T1, Androgen receptor (Homo sapiens); assay: Induction of androgen receptor degradation in human VCaP cells at 1 uM after 24 hrs by Western blotting analysis relative to control; type: cell-based; method in brief: as §1
[4] = Drug concentration in ICR mouse plasma at 10 mg/kg, po measured after 1 hr; type: ADME, organism-based
Method in brief: (§2)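 Mice given a single 10 mg/kg dose by oral gavage, 3 mice per time point. Plasma drug levels measured at 1, 3, 6 and 24 h; mean ± SD reported.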

[5] = Drug concentration in ICR mouse plasma at 10 mg/kg, po measured after 3 hrs; type: ADME, organism-based; method in brief: as §2
[6] = Drug concentration in ICR mouse plasma at 10 mg/kg, po measured after 6 hrs; type: ADME, organism-based; method in brief: as §2

Structure (SMILES) | Activity [1] [%] | Activity [2] [%] | Activity [3] [%] | concentration at 1 h [4] [ng/mL] | concentration at 3 h [5] [ng/mL] | concentration at 6 h [6] [ng/mL]
N#Cc1ccc(N2CCC3(CCN(c4ccc(C(=O)N5CCCN(C6CCN(c7ccc8c(c7)C(=O)N(C7CCC(=O)NC7=O)C8=O)CC6)CC5)cc4)CC3)C2)cc1Cl (stereo not drawn) | 45 | 80 | 92 | – | – | –
N#Cc1ccc(N2CCC3(CCN(c4ccc(C(=O)N5CCC6(C5)CN(C5CCN(c7ccc8c(c7)C(=O)N(C7CCC(=O)NC7=O)C8=O)CC5)C6)cc4)CC3)C2)cc1Cl (stereo not drawn) | 20 | 60 | 82 | – | – | –
C[C@H]1CC2(CCN(c3ccc(C(=O)N4CCN(CC5CN(c6ccc7c(c6)C(=O)N(C6CCC(=O)NC6=O)C7=O)C5)CC4)cc3)CC2)CN1c1ccc(C#N)c(Cl)c1 (stereo partly drawn) | > 90 | > 95 | > 95 | – | – | –
C[C@H]1CC2(CCN(c3ccc(C(=O)N4CCC(CN5CCN(c6ccc7c(c6)C(=O)N(C6CCC(=O)NC6=O)C7=O)CC5)CC4)cc3)CC2)CN1c1ccc(C#N)c(Cl)c1 (stereo partly drawn) | 81 | > 95 | > 95 | – | – | –
N#Cc1ccc(N2CCC3(CCN(c4ccc(C(=O)N5CCN(C6CCN(c7ccc8c(c7)C(=O)N(C7CCC(=O)NC7=O)C8=O)CC6)CC5)cc4)CC3)C2)cc1Cl (stereo not drawn) | 24 | 74 | 95 | – | – | –
C[C@H]1N(c2ccc(C#N)c(Cl)c2)CCC12CCN(c1ccc(C(=O)N3CCN(C4CN(c5ccc6c(c5)C(=O)N(C5CCC(=O)NC5=O)C6=O)C4)CC3)cc1)CC2 (stereo partly drawn) | 46 | 68 | 91 | – | – | –
C[C@H]1CC2(CCN(c3ccc(C(=O)N4CC5(C4)CN(c4ccc6c(c4)C(=O)N(C4CCC(=O)NC4=O)C6=O)C5)cc3)CC2)CN1c1ccc(C#N)c(Cl)c1 (stereo partly drawn) | 79 | > 95 | > 95 | – | – | –
N#Cc1ccc(N2CCC3(CCN(c4ccc(C(=O)N5CCN(CC6CN(c7ccc8c(c7)C(=O)N(C7CCC(=O)NC7=O)C8=O)C6)CC5)cc4)CC3)C2)cc1Cl (stereo not drawn) | 30 | 81 | 85 | – | – | –
N#Cc1ccc(N2CCC3(CCN(c4ccc(C(=O)N5CCN(C6CN(c7ccc8c(c7)C(=O)N(C7CCC(=O)NC7=O)C8=O)C6)CC5)cc4)CC3)C2)cc1Cl (stereo not drawn) | 78 | > 95 | > 95 | – | – | –
N#Cc1ccc(N2CCC3(CCN(c4ccc(C(=O)N5CC6(C5)CN(C5CCN(c7ccc8c(c7)C(=O)N(C7CCC(=O)NC7=O)C8=O)CC5)C6)cc4)CC3)C2)cc1Cl (stereo not drawn) | < 5 | 46 | 73 | – | – | –
C[C@@H]1N(c2ccc(C#N)c(Cl)c2)CCC12CCN(c1ccc(C(=O)N3CCN(C4CN(c5ccc6c(c5)C(=O)N(C5CCC(=O)NC5=O)C6=O)C4)CC3)cc1)CC2 (stereo partly drawn) | 84 | > 95 | > 95 | – | – | –
C[C@H]1CC2(CCN(c3ccc(C(=O)N4CCN(C5CCN(c6ccc7c(c6)C(=O)N(C6CCC(=O)NC6=O)C7=O)CC5)CC4)cc3)CC2)CN1c1ccc(C#N)c(Cl)c1 (stereo partly drawn) | > 90 | > 95 | > 95 | 238 | 208 | 104
C[C@H]1CC2(CCN(c3ccc(C(=O)N4C[C@@H]5C[C@H]4CN5C4CN(c5ccc6c(c5)C(=O)N(C5CCC(=O)NC5=O)C6=O)C4)cc3)CC2)CN1c1ccc(C#N)c(Cl)c1 (stereo partly drawn) | > 90 | > 95 | > 95 | – | – | –
N#Cc1ccc(N2CCC3(CCN(C(=O)c4ccc(N5CCN(C6CCN(c7ccc8c(c7)C(=O)N(C7CCC(=O)NC7=O)C8=O)CC6)CC5)cc4)CC3)C2)cc1Cl (stereo not drawn) | < 5 | 43 | 56 | – | – | –
N#Cc1ccc(N2CCC3(CCN(C(=O)c4ccc(C(=O)N5CCN(CC6CCN(c7ccc8c(c7)C(=O)N(C7CCC(=O)NC7=O)C8=O)CC6)CC5)cc4)CC3)C2)cc1Cl (stereo not drawn) | < 5 | < 5 | 33 | – | – | –
C[C@@H]1CC2(CCN(c3ccc(C(=O)N4CCN(C5CN(c6ccc7c(c6)C(=O)N(C6CCC(=O)NC6=O)C7=O)C5)CC4)cc3)CC2)CN1c1ccc(C#N)c(Cl)c1 (stereo partly drawn) | 66 | 93 | > 95 | – | – | –

Structure (SMILES) | Activity [1] [%] | Activity [2] [%] | Activity [3] [%] | concentration at 1 h [4] [ng/mL] | concentration at 3 h [5] [ng/mL] | concentration at 6 h [6] [ng/mL]
C[C@H]1CC2(CCN(c3ccc(C(=O)N4CCN(CC5CCN(c6ccc7c(c6)C(=O)N(C6CCC(=O)NC6=O)C7=O)CC5)CC4)cc3)CC2)CN1c1ccc(C#N)c(Cl)c1 (stereo partly drawn) | > 90 | > 95 | > 95 | – | – | –
C[C@H]1CC2(CCN(c3ccc(C(=O)N4CCN(C5CN(c6ccc7c(c6)C(=O)N(C6CCC(=O)NC6=O)C7=O)C5)CC4)cc3)CC2)CN1c1cnc(C#N)c(C(F)(F)F)c1 (stereo partly drawn) | > 90 | > 95 | > 95 | 571 | 678 | 451
C[C@H]1CC2(CCN(c3ccc(C(=O)N4CCN(C5CN(c6ccc7c(c6)C(=O)N(C6CCC(=O)NC6=O)C7=O)C5)CC4)cc3)CC2)CN1c1ccc(C#N)c(F)c1 (stereo partly drawn) | > 90 | > 95 | > 95 | 134 | 146 | 91
N#Cc1ccc(N2CCC3(CCN(c4ccc(C(=O)N5CCN(CC6CCN(c7ccc8c(c7)C(=O)N(C7CCC(=O)NC7=O)C8=O)CC6)CC5)cc4)CC3)C2)cc1Cl (stereo not drawn) | 24 | 80 | > 95 | – | – | –
N#Cc1ccc(N2CCC3(CCN(c4ccc(C(=O)N5CC6(C5)CN(C5CN(c7ccc8c(c7)C(=O)N(C7CCC(=O)NC7=O)C8=O)C5)C6)cc4)CC3)C2)cc1Cl (stereo not drawn) | 22 | 62 | 81 | – | – | –
N#Cc1ccc(N2CCC3(CCN(c4ccc(C(=O)N5CCCN(C6CCN(c7ccc8c(c7)C(=O)N(C7CCC(=O)NC7=O)C8=O)CC6)CCC5)cc4)CC3)C2)cc1Cl (stereo not drawn) | < 5 | 54 | 54 | – | – | –
C[C@H]1CC2(CCN(c3ccc(C(=O)N4CCN(C5CN(c6ccc7c(c6)C(=O)N(C6CCC(=O)NC6=O)C7=O)C5)CC4)cc3)CC2)CN1c1ccc(C#N)c(C(F)F)c1 (stereo partly drawn) | > 90 | > 95 | > 95 | – | – | –
C[C@H]1CC2(CCN(c3ccc(C(=O)N4CC(N5CCN(c6ccc7c(c6)C(=O)N(C6CCC(=O)NC6=O)C7=O)CC5)C4)cc3)CC2)CN1c1ccc(C#N)c(Cl)c1 (stereo partly drawn) | > 90 | > 95 | > 95 | – | – | –
N#Cc1ccc(N2CCC3(CCN(c4ccc(C(=O)N5CC6CC(C5)CN(C5CCN(c7ccc8c(c7)C(=O)N(C7CCC(=O)NC7=O)C8=O)CC5)C6)cc4)CC3)C2)cc1Cl (stereo not drawn) | 23 | 80 | 90 | – | – | –
N#Cc1ccc(N2CCC3(CCN(c4ccc(C(=O)N5CCC(N6CCN(c7ccc8c(c7)C(=O)N(C7CCC(=O)NC7=O)C8=O)CC6)CC5)cc4)CC3)C2)cc1Cl (stereo not drawn) | 37 | 20 | > 95 | – | – | –
C[C@H]1CC2(CCN(c3ccc(C(=O)N4CCC(C5CN(c6ccc7c(c6)C(=O)N(C6CCC(=O)NC6=O)C7=O)C5)CC4)cc3)CC2)CN1c1ccc(C#N)c(Cl)c1 (stereo partly drawn) | 12 | 64 | 92 | – | – | –
C[C@H]1CC2(CCN(c3ccc(C(=O)N4C[C@H]5C[C@@H]4CN5C4CN(c5ccc6c(c5)C(=O)N(C5CCC(=O)NC5=O)C6=O)C4)cc3)CC2)CN1c1ccc(C#N)c(Cl)c1 (stereo partly drawn) | 54 | 93 | 95 | – | – | –
N#Cc1ccc(N2CCC3(CCN(c4ccc(C(=O)N5CCCN(C6CN(c7ccc8c(c7)C(=O)N(C7CCC(=O)NC7=O)C8=O)C6)CC5)cc4)CC3)C2)cc1Cl (stereo not drawn) | 39 | 70 | 87 | – | – | –
C[C@H]1CC2(CCN(c3ccc(C(=O)N4CCC(N5CCN(c6ccc7c(c6)C(=O)N(C6CCC(=O)NC6=O)C7=O)CC5)CC4)cc3)CC2)CN1c1ccc(C#N)c(Cl)c1 (stereo partly drawn) | 78 | > 95 | > 95 | – | – | –
C[C@H]1CC2(CCN(c3ccc(C(=O)N4CCN(C5(C#N)CN(c6ccc7c(c6)C(=O)N(C6CCC(=O)NC6=O)C7=O)C5)CC4)cc3)CC2)CN1c1ccc(C#N)c(Cl)c1 (stereo partly drawn) | 81 | 93 | 88 | – | – | –
C[C@H]1CC2(CCN(c3ccc(C(=O)N4CCN(C5CN(c6ccc7c(c6)C(=O)N(C6CCC(=O)NC6=O)C7=O)C5)CC4)cc3)CC2)CN1c1ccc(C#N)c(C(F)(F)F)c1 (stereo partly drawn) | > 90 | > 95 | > 95 | 31 | 56 | 29
